Results on 16 compounds are retold here after ChEMBL document CHEMBL1134773, “Design and synthesis of potent and selective alpha(4)beta(7) integrin antagonists” (J Med Chem, 2001).

pIC50: −log10 of the molar value.

A word on the pIC50: it is −log10 of the IC50, conventionally taken in molar units. Read a high pIC50 as a small IC50.

The target of one assay is T1, Integrin alpha-4/beta-7 (Homo sapiens, UniProt P13612+P26010).
T1 sequence (P13612 whole entry): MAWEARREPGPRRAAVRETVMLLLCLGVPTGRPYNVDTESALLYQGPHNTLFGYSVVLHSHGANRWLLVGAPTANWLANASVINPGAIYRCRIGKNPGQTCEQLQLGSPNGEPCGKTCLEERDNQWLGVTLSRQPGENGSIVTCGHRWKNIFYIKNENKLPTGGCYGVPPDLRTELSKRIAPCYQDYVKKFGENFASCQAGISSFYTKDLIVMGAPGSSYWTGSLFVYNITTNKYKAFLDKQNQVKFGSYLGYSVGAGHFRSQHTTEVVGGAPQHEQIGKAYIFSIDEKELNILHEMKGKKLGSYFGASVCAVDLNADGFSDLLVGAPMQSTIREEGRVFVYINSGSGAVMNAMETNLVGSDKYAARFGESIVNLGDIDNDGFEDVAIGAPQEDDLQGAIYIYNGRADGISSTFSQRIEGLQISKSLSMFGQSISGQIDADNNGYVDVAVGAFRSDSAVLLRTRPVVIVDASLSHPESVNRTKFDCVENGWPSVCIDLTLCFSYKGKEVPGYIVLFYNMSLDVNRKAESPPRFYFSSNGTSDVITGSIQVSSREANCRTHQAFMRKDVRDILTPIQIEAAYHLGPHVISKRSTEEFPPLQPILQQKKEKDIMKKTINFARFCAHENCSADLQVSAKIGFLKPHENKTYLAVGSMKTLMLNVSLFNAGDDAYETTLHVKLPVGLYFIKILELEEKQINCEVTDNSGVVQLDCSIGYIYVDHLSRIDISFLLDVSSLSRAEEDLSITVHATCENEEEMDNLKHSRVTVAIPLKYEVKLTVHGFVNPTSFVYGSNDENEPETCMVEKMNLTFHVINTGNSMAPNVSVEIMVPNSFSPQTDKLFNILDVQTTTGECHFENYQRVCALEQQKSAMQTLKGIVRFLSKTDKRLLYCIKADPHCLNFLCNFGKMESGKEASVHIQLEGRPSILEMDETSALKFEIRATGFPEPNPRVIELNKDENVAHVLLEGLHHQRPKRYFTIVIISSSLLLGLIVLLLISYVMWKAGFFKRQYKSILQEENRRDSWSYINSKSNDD
T1 sequence (P26010 whole entry): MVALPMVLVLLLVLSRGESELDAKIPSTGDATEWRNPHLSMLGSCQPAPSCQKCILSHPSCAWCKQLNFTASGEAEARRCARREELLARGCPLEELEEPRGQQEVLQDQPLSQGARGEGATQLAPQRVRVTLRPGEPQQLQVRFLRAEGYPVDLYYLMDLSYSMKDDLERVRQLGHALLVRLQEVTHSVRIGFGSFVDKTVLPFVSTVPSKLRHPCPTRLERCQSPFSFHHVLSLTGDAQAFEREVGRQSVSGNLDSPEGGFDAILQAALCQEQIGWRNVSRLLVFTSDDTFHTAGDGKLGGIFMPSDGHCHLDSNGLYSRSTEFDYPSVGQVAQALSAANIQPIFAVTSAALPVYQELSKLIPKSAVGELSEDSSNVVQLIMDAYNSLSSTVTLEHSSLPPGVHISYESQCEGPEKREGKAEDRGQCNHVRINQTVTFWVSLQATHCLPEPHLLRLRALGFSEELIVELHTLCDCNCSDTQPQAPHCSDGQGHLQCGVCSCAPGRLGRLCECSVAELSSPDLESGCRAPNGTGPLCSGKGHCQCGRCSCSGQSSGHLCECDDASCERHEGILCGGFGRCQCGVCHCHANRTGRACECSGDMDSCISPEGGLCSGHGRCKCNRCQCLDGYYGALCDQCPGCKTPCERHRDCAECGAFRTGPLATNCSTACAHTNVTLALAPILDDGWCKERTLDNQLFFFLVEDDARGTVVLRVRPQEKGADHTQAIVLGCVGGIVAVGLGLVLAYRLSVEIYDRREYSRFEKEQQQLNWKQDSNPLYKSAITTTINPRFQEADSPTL
Nature of the assay: Inhibition of alpha-4-beta-7/MAdCAM interactions. The format is protein-complex assay. The method in brief: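 Plates carried anti-human IgG capture antibody, then 100 ng MAdCAM-Ig (30 min, room temperature), then were blocked 1 h at 37 °C. H33342-labelled 38-β7 cells (8×10^5/mL, Ca2+/Mg2+ 1.0 mM) were preincubated 10 min at 37 °C with peptide. They adhered 30 min at 37 °C, and unbound cells were spun off inversely at 50g. Values are mean ± SD of ≥3 experiments.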

Another assay deals with PBL. Description: Effect on human PBL cell binding to Laminin. The format is cell-based. The method in brief:
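Human PBL labelled with H33342 (12 μg/mL, 30 min, 37 °C), resuspended at 8×10^5/mL with 1.0 mM Ca2+ and Mg2+. Peptides at 1 mg/mL final were preincubated with the cells for 10 min at 37 °C. Cells then adhered 30 min at 37 °C to plates coated 16 h at 4 °C with 2 μg/well laminin (pH 9.4 carbonate). Read-out is % of medium control, mean ± SD of ≥3 experiments.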

Assay [1] has as its target T2, Integrin alpha-4/beta-7 (Homo sapiens) (UniProt P13612+P26010). Nature of the assay: Inhibition of alpha4-beta7 lymphoma cell binding to CHO-VCAM-1 cells. The format is cell-based.
Assay [2] addresses T2, Integrin alpha-4/beta-7 (Homo sapiens). Nature of the assay: Ability to inhibit adhesion of alpha4-beta7 integrin expressing 38-beta7 lymphoma cells to chinese hamster ovary (CHO) cells stably transfected with MAdCAM-1. The format is cell-based. Put shortly:
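38-β7 lymphoma cells (α4β7+) labelled 30 min at 37 °C with 12 μg/mL H33342, then 8×10^5/mL in buffer with 1.0 mM Ca2+/Mg2+. Preincubated 10 min at 37 °C with peptide at 1 mg/mL final. Allowed to adhere 30 min at 37 °C to confluent MAdCAM-1-transfected CHO monolayers (seeded 24 h before). Nonadherent cells removed by inverse centrifugation. Result given as % of medium control, mean of two experiments.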

In assay [3] the target is Integrin alpha-4/beta-1 (Homo sapiens) (UniProt P05556+P13612). Nature of the assay: Inhibition of alpha4-beta1 lymphoma cell binding to CHO-VCAM-1 cells. The format is cell-based.

For the compound `CC(C)C[C@@H]1NC(=O)[C@H](Cc2c[nH]cn2)NC(=O)[C@H]2CCCN2C(=O)[C@H](CC(=O)O)NC(=O)[C@H]([C@@H](C)O)NC(=O)[C@H](CC(=O)O)NC1=O`, the pIC50 against Integrin alpha-4/beta-7 is 3.52. As to `CC(C)C[C@@H]1NC(=O)[C@@H](Cc2ccc(O)cc2)NC(=O)[C@H]2CCCN2C(=O)[C@@H](CC(=O)O)NC(=O)[C@H]([C@@H](C)O)NC(=O)[C@@H](CC(=O)O)NC1=O`, the Adhesion in the assay with PBL is 111%; in assay [1], 37%; in assay [2], 3%; in assay [3], 78%. `CC(C)C[C@@H]1NC(=O)[C@H](Cc2ccccc2)NC(=O)[C@H]2CCCN2C(=O)[C@H](C)NC(=O)[C@H]([C@@H](C)O)NC(=O)[C@H](CC(=O)O)NC1=O` had a pIC50 against Integrin alpha-4/beta-7 of 3.53.

`CC(C)C[C@H](NC(=O)c1cc2ccccc2cn1)C(=O)N[C@@H](CC(=O)O)C(=O)N[C@H](C(N)=O)[C@@H](C)O` showed a pIC50 at Integrin alpha-4/beta-7 of 3.33.

Turning to `CSCC[C@H]1NC(=O)[C@H]2CCCN2C(=O)[C@@H](CC(=O)O)NC(=O)[C@H]([C@@H](C)O)NC(=O)[C@@H](CC(=O)O)NC(=O)[C@H](CC(C)C)NC1=O`, the Adhesion in the assay with PBL was found to be 102%; in assay [1], 36%; in assay [2], 15%; in assay [3], 108%. For the compound `CC(C)C[C@@H]1NC(=O)[C@@H](Cc2ccccc2)NC(=O)[C@H]2CCCN2C(=O)[C@@H](C)NC(=O)[C@H]([C@@H](C)O)NC(=O)[C@@H](CC(=O)O)NC1=O`, the Adhesion is 36% in assay [1], 7% in assay [2] and 109% in assay [3]. For the compound `CC(C)C[C@@H]1NC(=O)[C@H](Cc2ccc(O)cc2)NC(=O)[C@H]2CCCN2C(=O)[C@H](CC(=O)O)NC(=O)[C@H]([C@@H](C)O)NC(=O)[C@H](CC(=O)O)NC1=O`, on Integrin alpha-4/beta-7, the pIC50 is 3.51.

Regarding `CC(C)C[C@@H]1NC(=O)[C@@H](Cc2c[nH]cn2)NC(=O)[C@H]2CCCN2C(=O)[C@@H](CC(=O)O)NC(=O)[C@H]([C@@H](C)O)NC(=O)[C@@H](CC(=O)O)NC1=O`, the Adhesion was determined as 114% with PBL, 27% in assay [1], 9% in assay [2] and 74% in assay [3].

As to `CC(C)C[C@@H]1NC(=O)[C@H](Cc2ccccc2)NC(=O)[C@H]2CCCN2C(=O)[C@H](CC(=O)O)NC(=O)[C@H]([C@@H](C)O)NC(=O)[C@H](CC(=O)O)NC1=O`, the pIC50 at Integrin alpha-4/beta-7 was 3.79. The same measure, in the same setting: in the case of `CSCC[C@@H]1NC(=O)[C@H]2CCCN2C(=O)[C@H](CC(=O)O)NC(=O)[C@H]([C@@H](C)O)NC(=O)[C@H](CC(=O)O)NC(=O)[C@H](CC(C)C)NC1=O` it was 3.50. `CC(C)C[C@@H]1NC(=O)[C@@H](Cc2ccccc2)NC(=O)[C@H]2CCCN2C(=O)[C@@H](CC(=O)O)NC(=O)[C@H]([C@@H](C)O)NC(=O)[C@@H](CC(=O)O)NC1=O`: the Adhesion in the assay with PBL worked out at 95%; in assay [1] it was 38%; in assay [2], 3%; in assay [3], 72%. The compound `CC(C)C[C@@H]1NC(=O)[C@@H](C)NC(=O)[C@H](C)NC(=O)[C@@H](C)NC(=O)[C@H]([C@@H](C)O)NC(=O)[C@@H](CC(=O)O)NC1=O` yielded an Adhesion in assay [2] of 85%. With `CC[C@H](C)[C@@H]1NC(=O)[C@@H](C)NC(=O)[C@H]2CCCN2C(=O)[C@@H](C)NC(=O)[C@H]([C@@H](C)O)NC(=O)[C@@H](CC(=O)O)NC1=O`, the Adhesion in assay [2] is 64%. As for `NC(=O)C[C@@H]1NC(=O)CNC(=O)[C@@H](Cc2ccccc2)NC(=O)[C@@H](Cc2c[nH]cn2)NC(=O)[C@@H](CCC(=O)O)NC1=O`, the Adhesion in assay [1] stood at 93%; in assay [2] it was 100%. On to `CC(C)C[C@@H]1NC(=O)[C@H](C)NC(=O)[C@@H](C)NC(=O)[C@@H]([C@@H](C)O)NC(=O)[C@@H](CC(=O)O)NC1=O`, for which the Adhesion in assay [2] worked out at 85%. Same read-out and setting: under `CC(C)C[C@@H]1NC(=O)[C@@H](CC(=O)O)NC(=O)[C@H]2CCCN2C(=O)[C@@H](Cc2c[nH]c3ccccc23)NC(=O)[C@H]([C@@H](C)O)NC(=O)[C@@H](CC(=O)O)NC1=O` stands 87%.
